Hck-Nef inh: inhibitors of Nef-activated human Hck kinase, primary screen, biochemical, Z-Lyte FRET, 384-well, Hck-YEEI; inhibition, % at 20 µM; Recombinant Hck-YEEI plus Nef, Z-Lyte FRET kinase assay; 0.68% of 220,000 active; Tyrosine-protein kinase HCK (Homo sapiens), P08631; AID 463187, 2010;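 active = Hck-Nef kinase inhibition above about 50%, limit read from the data; inactive = inhibition below that limit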;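 also: 0% = DMSO with Hck plus Nef and 100% = Hck alone without Nef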
Runt-CBFb FRET: inhibitors of RUNX1 Runt–CBFb binding, primary screen, biochemical, FRET, Cerulean-Runt, Venus-CBFb, uHTS; inhibition, % at 20 µM; 0.46% of 220,000 active; Cerulean-Runt/Venus-CBFb FRET ratio 530/480, 1 h; Runt-related transcription factor 1 (Homo sapiens) + Core-binding factor subunit beta …;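 active = inhibition over about 50% at 20 µM in the single-dose screen, limit read from the data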;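 also: 0% = DMSO wells and 100% = excess unlabeled CBFb competitor control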
Target sequence (Q01196 whole entry, looked up): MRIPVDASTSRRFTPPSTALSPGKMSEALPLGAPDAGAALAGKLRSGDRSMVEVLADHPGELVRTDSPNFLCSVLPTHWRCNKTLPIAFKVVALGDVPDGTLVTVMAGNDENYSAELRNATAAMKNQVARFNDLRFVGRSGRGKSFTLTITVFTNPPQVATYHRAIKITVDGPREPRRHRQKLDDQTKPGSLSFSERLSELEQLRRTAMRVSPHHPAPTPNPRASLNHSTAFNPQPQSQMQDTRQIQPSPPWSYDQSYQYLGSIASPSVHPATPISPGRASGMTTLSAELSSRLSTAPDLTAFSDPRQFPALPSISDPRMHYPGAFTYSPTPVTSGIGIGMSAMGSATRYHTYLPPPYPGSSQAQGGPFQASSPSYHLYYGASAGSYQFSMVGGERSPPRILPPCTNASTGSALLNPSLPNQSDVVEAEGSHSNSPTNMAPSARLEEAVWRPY
Target sequence (Q13951 whole entry, looked up): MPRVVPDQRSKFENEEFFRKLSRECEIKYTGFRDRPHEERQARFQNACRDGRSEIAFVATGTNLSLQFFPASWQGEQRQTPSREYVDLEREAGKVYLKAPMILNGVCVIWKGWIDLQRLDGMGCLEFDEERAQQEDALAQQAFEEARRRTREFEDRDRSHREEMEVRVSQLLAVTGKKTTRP
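test system = Cerulean-tagged RUNX1 Runt domain (FRET donor) fusion protein | reagent = Venus-CBFb binding partner, 100 nM | incubation = protein complex preformed 1 h, compound exposure 1 h, room temperature, dark | detection = FRET fluorescence | read-out basis = loss of energy transfer signal | controls = 5 µM unlabeled CBFb as full-inhibition high control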
RanGTP-Impb inh: inhibitors of RanGTP-importin-beta interaction, primary screen, biochemical, FRET, CFP-Ran, YFP-importin-beta, homogeneous | Ran GTPase (GTP-bound) - importin-beta complex | cell-free CFP-Ran/YFP-importin-beta FRET ratio | inhibition, % (no concentration beside the values) | 1.1% of 300,000 active | AID 2216, 2009;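 active = more than half of the replicate wells show a fall in the fluorescence ratio signal beyond about 16%, limit read from the data, passing the limit was not always enough; inconclusive = exactly half of the replicate wells pass the set limit; inactive = fewer than half of replicates pass the limit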;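 also: 0% = DMSO wells and 100% = Ran loaded with GDP instead of GTP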
TbHK1 inh: Trypanosoma brucei hexokinase 1 inhibitors, primary screen, biochemical, G6PDH-coupled NADH absorbance, MLSCN library; 0.11% of 220,000 active; hexokinase 1 [Trypanosoma brucei]; recombinant TbHK1, G6PDH-coupled NADH A340; AID 1430, 2008; inhibition, % at 10 µM;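 active = inhibition of 50% or more in the single-dose primary screen; inactive = inhibition below 50%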
Runt-SMMHC FRET: inhibitors of RUNX1 Runt–CBFb-SMMHC binding, primary screen, biochemical, FRET, Cerulean-Runt, Venus-CBFb-SMMHC, uHTS | Cerulean-Runt/Venus-CBFb-SMMHC FRET ratio 530/480, 1 h | inhibition, % at 20 µM | 0.74% of 220,000 active;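 active = mean inhibition across duplicate retests at 20 µM reaching about 50%, limit read from the data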;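 also: 0% = DMSO wells and 100% = wells with excess untagged CBFb-SMMHC; inhibitors lower the FRET ratio by blocking Runt binding to CBFb-SMMHC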
* marks the source's active call; other numbers are inactive results; ? = inconclusive; / = no result given. An excerpt weighted towards active compounds, which were near 1.9% of everything screened.

SMILES	Hck-Nef inh	Runt-CBFb FRET	RanGTP-Impb inh	TbHK1 inh	Runt-SMMHC FRET
Cc1ccc(NC(=O)C2CCN(S(=O)(=O)c3c(C)noc3/C=C/c3ccco3)CC2)nc1	2	1	-2	-4	-3
COc1ccccc1Nc1nc(=O)[nH]nc1C	-1	0	-1	-6	0
CCC(=O)NC1=C(Cl)C(=O)C(NC(=O)CC)=C(Cl)C1=O	5	17	/	-24	95*
CCN(CC)S(=O)(=O)c1ccc2[nH]c(=O)cc(C(=O)Nc3ccc(C)c(S(=O)(=O)N(CC)CC)c3)c2c1	10	-8	3	-6	2
COc1ccccc1OCCC(=O)OCC(=O)NC(C)c1ccccc1 (centres undefined)	4	-1	1	-2	0
COc1ccc(-c2c(C#N)c(N)nc3c2CCCC3)cc1OC	10	/	-2	-11	/
Cc1cc(C)n2nc(C)c(-c3ccccc3)c2n1	/	/	4	/	/
OCCCNc1nc(-c2ccccc2)c2cc(Br)ccc2n1	/	/	33*	/	/
O=C(NNC(=S)NC(=O)c1ccccc1[N+](=O)[O-])c1ccccc1Cl	6	2	?	17	-1
CC1CCN(Cc2c(C(=O)O)nnn2-c2nonc2N)CC1	21	-1	-1	5	2
CC(=O)c1cccc(NC(=O)CC2S/C(=N/N=C/c3cccs3)NC2=O)c1 (centres undefined)	31	-1	-1	-15	-4
Cc1[nH]c(C)c(S(=O)(=O)N2CCN(c3ccccc3F)CC2)c1C(=O)N1CCCC1	/	/	1	/	/
Cc1nn(C)cc1NC(=O)c1cc2nc(-c3ccco3)cc(C(F)(F)F)n2n1	16	2	3	-19	6
CN1C=CC2=C(C#N)C(N)C(C#N)(C#N)[C@H](c3ccccc3)[C@H]2C1 (some centres undefined)	7	66*	64*	0	79*
Cc1cccc(-n2c3nc(=O)[nH]c(=O)c-3cc3c(C)nn(-c4ccccc4)c32)c1C	23	17	3	-18	31
Nc1nc(-c2ccc(Oc3ccccc3)cc2)c(CC(=O)O)s1	/	/	-2	/	/
CCC(C)n1c(NC(=O)c2ccccc2)c(C#N)c2nc3ccccc3nc21 (centres undefined)	12	16	21*	-9	66*
COc1ccc(CC2NCCC3=CC(=O)CCC32)cc1O (centres undefined)	/	/	29*	/	/
Cc1ccccc1OCCC(=O)OCC(=O)Nc1c(C)nn(-c2ccccc2)c1C	/	/	7	/	/
CCn1cc(S(=O)(=O)N2CCc3ccccc3C2)cn1	/	/	2	/	/
CCC(C)(C)n1nnnc1C(c1cc2ccc(OC)cc2[nH]c1=O)N1CCc2ccccc2C1 (centres undefined)	3	-20	16*	-21	-5
CCCCn1c(N)c(S(=O)(=O)c2ccc(C)cc2)c2nc3ccccc3nc21	11	3	3	-10	16
CCCC[C@H](CN[C@@H](CNC)[C@H](C)CC)NCCC12CCC(CC1)C2	/	/	1	/	/
OCCCNc1c2ccccc2nc2ccccc12	/	/	51*	/	/
O=C(O)CCCC(=O)N1N=C(c2ccccc2)CC1c1cccs1 (centres undefined)	0	4	0	-4	-2
SMILES	Hck-Nef inh	Runt-CBFb FRET	RanGTP-Impb inh	TbHK1 inh	Runt-SMMHC FRET
COc1ccc(CCNC(=O)c2cc3c(=O)n4ccccc4nc3n(Cc3ccco3)c2=N)cc1OC	/	/	13	/	/
CCCCOc1ccc(C2OC34CCCCC3C(C#N)(C#N)C2(C#N)C(=N)O4)cc1 (centres undefined)	-1	25	-2	-5	13
COc1ccc(NC(=O)CSc2nc3c(cc2C#N)CN(C)CC3)cc1	/	10	-1	/	6
COc1cc(/C=C2\SC(=O)N(c3ccc(Cl)cc3)C2=O)cc([N+](=O)[O-])c1O	75*	-3	/	-2	-14
N=c1c(C(=O)NCC2CCCO2)cc2c(=O)n3ccccc3nc2n1C1CCCC1 (centres undefined)	/	/	186*	/	/
c1ccc(-c2nc(N3CCCCC3)nc3ccccc23)cc1	6	35	41*	-4	118*
COc1ccc2nc3c(cc2c1)c(NC(=O)c1cccs1)nn3CC(C)C	41	62*	116*	45	63*
CCc1ccc(-c2cn3nc(C)c(C)nc3n2)cc1	22	/	107*	-5	74
CC(C)(C)NC(=O)CN(CCc1ccccc1)C(=O)c1csnn1	17	/	1	-5	/
CNC(=O)c1cc2c(=O)n3cccc(C)c3nc2n(C(C)C)c1=N	172*	19	184*	-10	60*
Cc1ccc(OCCC(=O)Nc2ccc(S(=O)(=O)Nc3cc(C)nc(C)n3)cc2)cc1	/	/	20*	/	/
CC(=O)NC(CCCN1C(=O)c2ccccc2C1=O)c1nnn(C)n1 (centres undefined)	4	-2	-3	-2	1
CSc1nc(N(CCO)CCO)c2sc3nc(-c4ccco4)c4c(c3c2n1)CCC4	77*	-3	-4	5	-20
Cc1cc(/C=c2/sc3nc4ccccc4n3c2=O)c(C)n1-c1ccccn1	1	8	16*	-25	6
COc1ccc(CNC(=O)c2ccc(=O)oc2)cc1OC	57*	-1	4	6	2
COC(=O)c1ccsc1NC(=O)CCS(=O)(=O)c1ccccc1	/	/	6	/	/
Cc1c(Cl)cccc1Nc1ncccc1C(=O)OCC(O)CO (centres undefined)	17	2	19*	-13	-4
CCN(CC)CCCN1C=C2C(=O)C(C)(OC(=O)CCc3ccccc3)C(=O)C=C2C=C1c1ccc(C#N)cc1 (centres undefined)	18	36	0	-14	51*
C=CCOc1ccc(CN(C)CC(O)COc2cccc3ccccc23)cc1 (centres undefined)	/	/	4	/	/
COc1ccc(C2c3sc(=O)[nH]c3SC3C4CCC(C4)C23)cc1 (centres undefined)	-2	14	5	3	4
CC(=O)OC(C)[C@H]1CC[C@H]2[C@@H]3CC[C@H]4C[C@@H](OC(C)=O)CC[C@]4(C)C3=CC[C@]12C (some centres undefined)	/	/	0	/	/
COc1cccc(CNC(=O)c2cnc(-c3ccccn3)nc2C(F)(F)F)c1	-3	0	30*	-1	6
CN(C)c1ccc(/C=C(\Cl)c2nc3ccccc3s2)cc1	6	39	/	-11	81*
COc1ccc(Cn2c(N)c(C#N)c3nc4ccccc4nc32)cc1	10	80*	33*	3	94*
CCOC(=O)c1cc(C)[nH]c(=O)c1C#N	-3	26	8	-16	56*
COc1cc(C2C(C#N)=C(N)Oc3cc(C)n(CC4CCCO4)c(=O)c32)cc2c1OCO2 (centres undefined)	0	1	-4	4	-1
CN1CCc2c(sc(NC(=O)c3ccc(S(=O)(=O)N4CCCC4)cc3)c2C(N)=O)C1	/	/	41*	/	/
CN(C)CCN1C(=O)C(=O)/C(=C(/O)c2ccc3c(c2)OCCO3)C1c1ccccn1 (centres undefined)	14	2	24*	-31	-1

Assay outcomes from PubChem.
